Measurements of several laboratories.
Compare with care: the assays were run in different laboratories.
KIT autoinhibited: Mast/stem cell growth factor receptor Kit, autoinhibited (KIT, Homo sapiens, UniProt P10721)
KIT T670I/V559D: Mast/stem cell growth factor receptor Kit (KIT, Homo sapiens, UniProt P10721, T670I/V559D)
KIT V559D/V654A: Mast/stem cell growth factor receptor Kit (KIT, Homo sapiens, UniProt P10721, V559D/V654A)
KIT V559D: Mast/stem cell growth factor receptor Kit (KIT, Homo sapiens, UniProt P10721, V559D)
KIT: Mast/stem cell growth factor receptor Kit (KIT, Homo sapiens, UniProt P10721)
KIT A829P: Mast/stem cell growth factor receptor Kit (KIT, Homo sapiens, UniProt P10721, A829P)
KIT D816V: Mast/stem cell growth factor receptor Kit (KIT, Homo sapiens, UniProt P10721, D816V)
KIT L576P: Mast/stem cell growth factor receptor Kit (KIT, Homo sapiens, UniProt P10721, L576P)

COc1cc(-c2cn(C3CCc4ccccc4N(CC(F)(F)F)C3=O)nn2)ccc1-n1ccc(C)n1 (stereo not drawn) — remaining binding (KIT autoinhibited; cell-free assay, competition with immobilised ligand; 1 µM): 100%
N[C@@H]1CCN(c2nccc(-c3cnn4ncccc34)n2)C1 — remaining binding (Mast/stem cell growth factor receptor Kit (KIT, Homo sapiens, UniProt P10721, D816H); binding; 1 µM): 100%
COc1cnc(Nc2cccc(S(N)(=O)=O)c2)nc1N1CCN(c2ccccc2)CC1 — remaining binding (KIT T670I/V559D; binding, competition with immobilised ligand; 1 µM): 97%
CCCOc1ccc([C@@H]2[C@@H](C(=O)O)[C@H](c3ccc4c(c3)OCO4)CN2CC(=O)Nc2c(CC)cccc2CC)cc1 — remaining binding (KIT V559D/V654A; cell-free assay, competition with immobilised ligand; 1 µM): 94%
CN(C)c1nccc(-c2cnn3ncccc23)n1 — remaining binding (KIT V559D; binding; 1 µM): 100%
C[C@@H]1CN(c2ccc3ncc(-c4ccc5[nH]nc(C6CC6)c5c4)n3n2)C[C@H](C)O1 — remaining binding (KIT; binding, competition with immobilised ligand; 50 nM): 96%
O=C(Nc1c[nH]nc1C(=O)NC1CCNCC1)c1cc(F)cc(F)c1 — remaining binding (KIT A829P; binding, competition with immobilised ligand; 1 µM): 92%
CN(C)c1nccc(-c2cnc3ncccn23)n1 — remaining binding (KIT; binding; 1 µM): 69%
C[C@@H](c1ccc(-n2cnc3c(N)ncnc32)cc1)N1CCc2nn(C)c(Cc3ccccc3)c2C1=O — remaining binding (KIT D816V; binding, competition with immobilised ligand; 0.1 µM): 99%
O=C(Nc1ccc(Oc2ccc(F)cc2)cc1)N1CCc2ncccc2[C@H]1c1ccc(F)cc1 — remaining binding (KIT; cell-free assay, competition with immobilised ligand; 1 µM): 97%
O=C(NCCCN1CCOCC1)c1ccc(Nc2nccc(-c3cc4ccccc4s3)n2)cc1 — remaining binding (KIT; binding, competition with immobilised ligand; 1 µM): 63%
C[C@H]1CCN(c2nccc(-c3cnn4ncccc34)n2)C1 — remaining binding (KIT; binding; 1 µM): 96%
O=C(c1ccc(Nc2ncc(Cl)c(-c3ccc(Cl)s3)n2)cc1)N1CCC(N2CCCC2)CC1 — remaining binding (KIT autoinhibited; binding, competition with immobilised ligand; 1 µM): 7.2%
CCc1ccccc1C(=O)Nc1n[nH]c2c(C)c(F)c(C3C(C#N)=C(C)N(C)C(C)=C3C#N)cc12 — remaining binding (KIT D816V; cell-free assay, competition with immobilised ligand; 1 µM): 55%
CC1CCCN1c1nccc(-c2cnn3ncccc23)n1 (stereo not drawn) — remaining binding (KIT D816V; binding; 1 µM): 100%
CC(C)(O)c1cncc(-c2nc3ccc(F)cc3n2C2CC2)c1 — remaining binding (KIT A829P; cell-free assay, competition with immobilised ligand; 1 µM): 100%
COc1cnc(Nc2cccc(S(N)(=O)=O)c2)nc1N1CCN(c2ccccc2)C(=O)C1 — remaining binding (KIT A829P; binding, competition with immobilised ligand; 1 µM): 68%
CN(c1ccnc(CNc2nc(Nc3ccc4c(c3)CC(=O)N4)ncc2C(F)(F)F)n1)S(C)(=O)=O — remaining binding (KIT V559D; cell-free assay, competition with immobilised ligand; 1 µM): 75%
CC(C)(C)c1ccc(-c2nc(CBr)nn2-c2cccc(O)c2)cc1 — remaining binding (KIT T670I/V559D; cell-free assay, competition with immobilised ligand; 10 µM): 95%
CCN1CCN(Cc2ccc(C(=O)Nc3ccc(C)c(Oc4ccc5c(c4)CC(=O)N5)c3)cc2C(F)(F)F)CC1 — remaining binding (KIT L576P; binding, competition with immobilised ligand; 1 µM): 2.9%
CN(C)c1ncc(F)c(-c2cnn3ncccc23)n1 — remaining binding (KIT V559D/V654A; binding; 1 µM): 68%
C=CC(=O)N1CCC(C(=O)NCC(=O)N2CCN(c3nc(-c4cnc(N)nc4C(F)F)nc(N4CCOCC4)n3)CC2)CC1 — remaining binding (KIT D816V; binding, competition with immobilised ligand; 1 µM): 79%
CCC(=O)N[C@@H]1CC[C@H](C(=O)N(C)c2ccc(-c3nc4ccccc4o3)cc2)C1 — remaining binding (KIT autoinhibited; cell-free assay, competition with immobilised ligand; 1 µM): 93%
Cc1cnc(Nc2ccc(C(=O)N3CCC(N4CCCC4)CC3)cc2)nc1-c1cc2ccccc2s1 — remaining binding (KIT L576P; binding, competition with immobilised ligand; 1 µM): 1%
